Several values for one entry are separate records, joined by “and”; a condition that tells them apart may be missing. Identical values can stand only once.
Experiments:
Assay type in all cases: functional, Rattus norvegicus, Hippocampus
[1] = Evaluation for reversing the inhibitory effects of Fumonisin B1(FB1) on accelerated axonal growth of hippocampal neurons.
How it was run: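 E18 Wistar rat hippocampal neurons, trypsin-dissociated and plated at low density on poly-L-lysine cover slips over a glial monolayer in serum-free N2 MEM. At 48 h: bFGF 1 ng/mL plus FB1 10 μM (Hepes stock) with or without analogue 5 μM (ethanol, ≤1% final). At 51 h, fixed in glutaraldehyde and axonal branch points/cell counted by phase contrast. Values normalized to 48 h; mean ± SEM of three cultures, 50 cells per cover slip, two cover slips per treatment; p values reported.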

[2] = Inability to reverse inhibitory effect of D-threo-1-phenyl-2-decanoylamino-3-morpholino-1-propanol(PDMP) on accelerated axonal growth of hippocampal neurons, number of axonal branch points/ cell at 51 hour (P value)
How it was run: (§1)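 Rat (E18 Wistar) hippocampal neurons cultured at low density over glia in serum-free N2 MEM. Treated at 48 h with bFGF 1 ng/mL, PDMP 50 μM final (Hepes stock) and with or without analogue 5 μM from ethanol (≤1% final). Axonal branch points/cell counted by phase contrast after glutaraldehyde fixation at 51 h and normalized to 48 h. Mean ± SEM of three cultures, 50 cells × two cover slips; p values vs bFGF or bFGF+PDMP.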

[3] = Inability to reverse inhibitory effect of D-threo-1-phenyl-2-decanoylamino-3-morpholino-1-propanol(PDMP) on accelerated axonal growth of hippocampal neurons (P value); how it was run: as §1

Row | SMILES | No. of axonal points [1] | No. of axonal points [2] | No. of axonal points [3]
1 | CCCCCCC/C=C/[C@@H](F)[C@H](CO)NC(=O)CCCCC | 1.39 | 1.12 | 
2 | CCCCCCC/C=C/[C@H](F)[C@H](CO)NC(=O)CCCCC | 1.29 | 1.16 | 
3 | CCCCCC(=O)N[C@@H](CO)[C@H](O)/C=C/c1ccc(C)cc1 | 1.46 |  | 
4 | CCCCCc1ccc(/C=C/[C@@H](O)[C@H](CO)NC(C)=O)cc1 | 1.67 |  | 
5 | CCCCCC(=O)N[C@@H](CO)[C@H](O)/C=C/c1ccc(F)cc1 | 1.5 |  | 
6 | CCCCCCCCCCCCC/C=C/[C@@H](O)[C@H](CO)NC(=O)CCCCCNc1ccc([N+](=O)[O-])c2nonc12 | <1.66 and 1.46 | 0.86 and 1.08 | 
7 | CCCCCCCCCCCCC/C=C/[C@H](O)[C@H](CO)NC(=O)CCCCCNc1ccc([N+](=O)[O-])c2nonc12 | <1.01 and <1.06 | 1.06 | 0.94
8 | CCCCCC(=O)N[C@@H](CO)[C@H](O)/C=C/c1ccc(OC)cc1 | 1.35 |  | 
9 | CCCCCC(=O)N[C@@H](CO)[C@H](O)/C=C/c1cccs1 | 1.38 | 1.04 | 
10 | CCCCCc1ccc(/C=C/[C@@H](O)[C@H](CO)NC(=O)CCC)cc1 | 1.83 |  | 
11 | CCCCCC(=O)N[C@@H](CO)[C@H](O)/C=C/c1ccc(CCCCC)cc1 | 1.54 |  | 
12 | CCCCCCC/C=C/[C@@H](O)[C@H](CO)NC(=O)CCCCC | 1.43 |  | 
13 | CCCCCCC/C=C/[C@H](O)[C@H](CO)NC(=O)CCCCC | 1.11 |  | 
14 | CCCCCC(=O)N[C@@H](CO)[C@H](O)/C=C/c1ccccc1 | 2.09 | 0.92 | 
